Data reported in ChEMBL document CHEMBL1147872, “Syntheses of new tetrasubstituted thiophenes as novel anti-inflammatory agents” (Eur J Med Chem, 2007).
Values after ≈ are worked out from the molar mass of the structure shown.

Assays:
Format in all cases: functional
Rattus norvegicus = test: Antiinflammatory activity in Albino rat assessed as protection against carrageenan-induced hind paw oedema at 100 mg/kg, po after 3 hrs
Method in brief: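 Rats (150–250 g, either sex) were fasted 18 h and grouped in sixes. Compounds or standards were given orally as a suspension in 5% DMSO. After 1 h, 0.1 ml of 1% carrageenin was injected subplantar into the right hind paw. Paw volume was read by mercury plethysmometer at once and at 3 h. % protection = 100(1−Vt/Vc) versus vehicle.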

[1] = Antioxidant activity assessed as nitric oxide radical scavenging activity at 0.8 ug/ml after 150 mins
Method in brief: (§1)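 Sodium nitroprusside (10 mmol) in PBS at physiological pH was incubated with sample at 25 °C for 150 min in a 3 ml reaction. Aliquots taken every 30 min were mixed 1:1 with Griess reagent (1% sulphanilamide, 0.1% naphthylethylenediamine in 2% H3PO4), and absorbance was read at 546 nm. Runs were done in triplicate, and % scavenging was calculated against the blank.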

[2] = Antioxidant activity assessed as nitric oxide radical scavenging activity at 0.2 ug/ml after 150 mins; method in brief: as §1
[3] = Inhibition of nitric oxide radical scavenging activity; method in brief: as §1
[4] = Antioxidant activity assessed as nitric oxide radical scavenging activity at 0.6 ug/ml after 150 mins; method in brief: as §1
[5] = Antioxidant activity assessed as nitric oxide radical scavenging activity at 1.0 ug/ml after 150 mins; method in brief: as §1
[6] = Antioxidant activity assessed as nitric oxide radical scavenging activity at 0.1 ug/ml after 150 mins; method in brief: as §1
[7] = Antioxidant activity assessed as nitric oxide radical scavenging activity at 0.4 ug/ml after 150 mins; method in brief: as §1
[8] = Antioxidant activity assessed as nitric oxide radical scavenging activity at 1.2 ug/ml after 150 mins; method in brief: as §1

| IC50 [3] [µg/mL] | Structure (SMILES) | Activity (Rattus norvegicus) [%] | Activity [1] [%] | Activity [2] [%] | Activity [4] [%] | Activity [5] [%] | Activity [6] [%] | Activity [7] [%] | Activity [8] [%] |
| --- | --- | --- | --- | --- | --- | --- | --- | --- | --- |
|  | Cc1cccc(Nc2ccccc2C(=O)O)c1C [MEFENAMIC ACID] | 39 |  |  |  |  |  |  |  |
| 0.52 (≈ 2.95 µM) | O=C1O[C@H]([C@@H](O)CO)C(O)=C1O [ASCORBIC ACID] |  | 41.6 | 11.5 | 39.3 | 58.3 | 2.98 | 29.5 | 70.2 |
